Measurements of several laboratories.
Each line is one published result; the experiments were not run side by side.
Target: 5-hydroxytryptamine receptor 1A (HTR1A, Homo sapiens, UniProt P08908)
Residues used in one study (P08908 1-422): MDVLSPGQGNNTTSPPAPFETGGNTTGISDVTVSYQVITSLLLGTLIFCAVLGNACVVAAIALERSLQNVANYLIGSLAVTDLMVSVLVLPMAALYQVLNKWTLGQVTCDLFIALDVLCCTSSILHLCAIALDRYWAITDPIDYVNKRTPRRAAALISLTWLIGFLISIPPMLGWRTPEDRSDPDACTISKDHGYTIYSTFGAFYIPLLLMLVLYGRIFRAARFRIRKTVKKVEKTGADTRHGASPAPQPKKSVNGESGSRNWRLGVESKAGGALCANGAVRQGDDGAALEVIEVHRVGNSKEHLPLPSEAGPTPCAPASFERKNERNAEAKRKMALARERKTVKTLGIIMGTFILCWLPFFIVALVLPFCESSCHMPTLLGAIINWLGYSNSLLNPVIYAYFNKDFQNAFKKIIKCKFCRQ

Compound | effect on | technique | quantity | value
O=C1c2ccccc2CCN1CCCCN1CCN(c2cccc(Cl)c2Cl)CC1 | ligand displacement | radioligand | Ki | 1.5 nM
CCCCN1CCC(COC(=O)c2ccc(N)c(OCF)c2)CC1 | cell-free assay | radioligand | Ki | > 10000 nM
C[C@@H]1Cc2ccccc2N1C(=O)NCCCCN(C)[C@@H]1Cc2cccc3[nH]c(=O)n(c23)C1 | ligand displacement | radioligand | Ki | 33.2 nM
CCOc1c(O)cc(Br)c2c1CN1CCc3cc(OCC(F)F)c(O)cc3[C@@H]1C2 | cell-free assay | radioligand | Ki | 334 nM
CN1CCCCC1CCN1c2ccccc2Sc2ccc([S+](C)[O-])cc21 (stereo not drawn) | ligand displacement | radioligand | IC50 | 33.1 nM
CCNC(=O)c1cc2c(N3CCOC[C@@H]3C)ccnc2[nH]1 | cell-free assay | radioligand | Ki | > 10000 nM
CN(CCCCNC(=O)c1cc2ccccc2[nH]1)[C@@H]1Cc2cccc3[nH]c(=O)n(c23)C1 | ligand displacement | radioligand | Ki | 127 nM
CCCC[C@H](NC(=O)[C@H](C)c1c(C)[nH]c2ccc(O)cc12)c1ncc(-c2cc3ccccc3nc2OC)[nH]1 | cell-free assay |  | Ki | 2080 nM
COc1ccccc1N1CCN(CCCCOc2ccc3c(c2)NC(=O)CC3)CC1 | ligand displacement | radioligand | Ki | 0.28 nM
